Results reported in ChEMBL document CHEMBL1148107, “Phomadecalins A-D and phomapentenone A: new bioactive metabolites from Phoma sp. NRRL 25697, a fungal colonist of Hypoxylon stromata” (2002).
Calls of active or inactive are those of the source. The rule behind the calls is not given here.

Key:
Staphylococcus aureus = experiment: Antimicrobial activity against Staphylococcus aureus ATCC 29213 at 200 ug/disk; type: functional; details: read-out: IZ
Outline: (§1)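 Standard disk diffusion assay with 200 µg of compound applied per disk. Activity was read as the diameter (mm) of the zone of growth inhibition around the disk.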

Candida albicans = experiment: Antimicrobial activity against Candida albicans ATCC 90029 at 200 ug/disk; type: functional, organism-based; outline: as §1
Bacillus subtilis = experiment: Antimicrobial activity against Bacillus subtilis ATCC 6051 at 200 ug/disk; type: functional; details: read-out: IZ; outline: as §1

C=C(CO)[C@@]12O[C@@H]1[C@@]1(C)C(=C[C@H]2O)C=C[C@@H](O)[C@@H]1C [PHOMADECALIN D]
zone of inhibition at 200 µg/disc (Staphylococcus aureus): 8 mm
Activity (Candida albicans): inactive
zone of inhibition at 200 µg/disc (Bacillus subtilis): 9 mm

C=C(CO)[C@@]12O[C@@H]1[C@@]1(C)C(=C[C@H]2O)C=CC[C@@H]1C [PHOMADECALIN A]
zone of inhibition at 200 µg/disc (Staphylococcus aureus): 10 mm
Activity (Candida albicans): inactive
zone of inhibition at 200 µg/disc (Bacillus subtilis): 18 mm

C=C(CO)[C@@]12O[C@@H]1[C@@]1(C)C(=C[C@H]2O)C=CC(=O)[C@@H]1C [PHOMADECALIN C]
zone of inhibition at 200 µg/disc (Bacillus subtilis): 12 mm

C=C(COC(C)=O)[C@@]12O[C@@H]1[C@@]1(C)C(=C[C@H]2O)C=C[C@@H](O)[C@@H]1C [PHOMADECALIN B]
zone of inhibition at 200 µg/disc (Staphylococcus aureus): 8 mm
Activity (Candida albicans): inactive
zone of inhibition at 200 µg/disc (Bacillus subtilis): 10 mm
